T cruzi repl – blocks replication of Trypanosoma cruzi. T. cruzi beta-gal in NIH3T3, luminescence, 90 h. actives 1.4% (n = 300,000). inhibition, % (test concentration not listed);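 active means mean inhibition across valid replicates above about 55%, limit read from the data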;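 further: signal also drops with host cell toxicity which is not excluded here; 0% = plate median of DMSO wells and 100% = zero luminescence signal; higher percent means less beta-gal luminescence so fewer parasites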
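Read-out: Parasite load inhibition, % | Test system: Mouse NIH/3T3 fibroblasts infected with β-gal-expressing T. cruzi Tulahuen C4 | Amount: 5,000 cells/well | Medium: DMEM, 2% fetal bovine serum | Signal: GalScreen β-gal luminescence, detergent lysis, 60 min | Timing: 3 h attach, ≥90 h co-culture | Also added: Tulahuen C4 trypomastigotes, 5000/well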
HSF1 inh – HSF1 inhibition | NIH3T3-HGL HSE-luciferase, MG132-induced, luminescence 8 h; active compounds read low | activity change, negative = inhibition, % at 7.5 µM (by protocol) | actives 0.77% (n = 300,000);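 active means more than half of replicate wells show activity change below -50%, luminescence cut by over half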;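 further: luciferase reports HSF-1 transcriptional activity via heat shock element; 0% = median of DMSO wells and -100% = zero luminescence signal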
Hsp70 act – switches on Hsp70 transcription; activation, % at 10 µM; AID 1203; actives 0.04% (n = 200,000); HeLa Hsp70 promoter luciferase reporter, luminescence; scaled: vehicle 0, proteasome-inhibitor control 100%;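 active means activation above the mean across all tested compounds plus 3 SD, cutoff set per campaign, cut at about 5.5% in these data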;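 further: 100% = MG132 at 30 µM as the positive control and 0% = DMSO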
HSF-1 act – increases HSF-1 driven luciferase reporter signal. NIH3T3-HGL HSF-1 luciferase reporter, MG132, 8 h; 100% = twice DMSO control signal. activation, % at 9 µM. actives 1.7% (n = 300,000);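 active means mean replicate activation of at least 50% with a set share of replicates each reaching 50%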;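 further: 0% = median of the neutral control wells and 100% = twice that signal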
L major viab – Leishmania major promastigote growth inhibition | Leishmania major promastigotes, resazurin fluorescence viability | inhibition, % at 10 µM | actives 9% (n = 200,000) | AID 1063; in the data active means inhibition above about 50%;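 further: promastigotes grown with compound for 44 hours at 28 °C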
* marks the source's active call; other numbers are inactive results; ? = inconclusive; . = not tested or not shown. This excerpt belongs to a sample that is enriched for hits.

SMILES | T cruzi repl | HSF1 inh | Hsp70 act | HSF-1 act | L major viab
Nc1nc(N)nc(-c2ccc(Oc3ccccc3)cc2)n1 | 4 | -2 | 0 | -8 | 11
COc1ccc(OC)c(/C=N/NC(=O)c2[nH]ncc2Br)c1 | -14 | 4 | . | 17 | .
CN(Cc1ccccc1)S(=O)(=O)c1ccc(Cl)c(C(=O)NCCCN2CCOCC2)c1 | 17 | -1 | . | 1 | .
OCC1(Cc2cccc(Cl)c2)CCCN(Cc2cn[nH]c2C2CCCCC2)C1 (stereo not given) | 45 | -5 | 0 | -2 | 36
CCc1sc(C(=O)N2CCCN(C)CC2)cc1Br | 23 | 2 | . | 27 | .
OC(COCc1cccs1)CN1CCN(c2cccc(Cl)c2)CC1 (stereo not given) | 10 | -7 | 0 | 0 | 99*
Cc1nn(Cc2c(Cl)cccc2Cl)c(C)c1NC(=O)CCCn1nc(C)c([N+](=O)[O-])c1C | 0 | -3 | 0 | 31 | 66*
CC1CN(S(=O)(=O)c2ccc(NC(=O)c3cc(-c4ccccc4O)n[nH]3)cc2)CC(C)O1 (stereo not given) | 13 | -5 | 0 | 5 | 100*
COc1ccc(CN2CCN(CCCc3ccccc3)C(CCO)C2)c(OC)c1 (stereo not given) | 1 | -11 | . | -11 | .
CCOC(=O)C1(CCOc2ccccc2)CCN(Cc2ccccc2O)CC1 | 29 | 4 | . | 8 | .
COCCn1c(C2CCCCC2)nc2sc3ccccc3c(=O)c2c1=O | 55* | -1 | 0 | 10 | 21
COc1cc(CNCCc2c[nH]c3ccccc23)ccc1OCc1ccccc1F | 55* | 5 | 0 | -10 | 98*
CCOCCCNC(=O)c1ccc2c(c1)N(CC)C(=O)c1ccccc1S2=O (stereo not given) | -1 | -9 | . | -4 | .
COc1cc(OC)cc(C(=O)Nc2cccc(C(C)=O)c2)c1 | -7 | 9 | 0 | -7 | 0
Cn1cc(Br)c(C(=O)NNC(=O)c2ccc(Cl)cc2)n1 | 0 | 2 | 1 | 10 | 52*
CC(Oc1coc(CN2CCN(C(=O)c3ccco3)CC2)cc1=O)c1ccccc1 (stereo not given) | -2 | -1 | . | -16 | .
Nc1c(C(=O)c2ccccc2)sc2nsc(SCCN3CCOCC3)c12 | 14 | 24 | . | 60* | .
CCOC(=O)c1ccc(NC(=O)COc2ccc(CNC3CCCCC3)cc2OC)cc1 | 27 | 4 | 0 | 12 | 94*
CNC(=O)NC(=O)C(C)OC(=O)CCCc1nc2ccccc2s1 (stereo not given) | -6 | -6 | 0 | 6 | 7
O=C(NCc1ccc(Cl)cc1)c1cnn2ccccc12 | -7 | 28 | 0 | 36 | 9
CCCCn1c(-c2sccc2C)n[nH]c1=S | 4 | -2 | 0 | -5 | -5
Cc1ccc(S(=O)(=O)NCC(=O)N(CC2CCCO2)C(C(=O)NC2CCCCC2)C(C)C)cc1 (stereo not given) | 3 | 2 | . | -4 | .
CC1CCCN(c2ccc(C(=O)Nc3cccnc3)cc2[N+](=O)[O-])C1 (stereo not given) | ? | 14 | 0 | 13 | 23
COc1ccc(-c2cc(CNC(=O)CCl)on2)cc1 | -13 | 3 | 0 | 9 | 66*
CS(=O)(=O)c1ccc(Cl)c(NC(=O)CSc2nc3ccccc3c(=O)n2CCCN2CCOCC2)c1 | 9 | 10 | 0 | -4 | 85*
O=C(N/N=C/c1ccccc1OC(=O)c1ccc2c(c1)OCO2)c1cccc(F)c1 | -2 | 6 | 0 | -8 | -5
CCN1CCCC1CNC(=O)C1CCN(C(=O)c2cc3sccc3n2Cc2ccc(F)cc2)CC1 (stereo not given) | 31 | -5 | 0 | 6 | 90*
Fc1cccc(F)c1-n1c(CN2CCCCC2)csc1=S | -12 | -1 | 0 | -3 | 56*
CCN(CC)S(=O)(=O)c1cc(NC(=O)COC(=O)c2ccc(NC(=O)CC#N)cc2)ccc1C | 2 | -2 | 0 | 3 | -11
